# Measurements of several laboratories.
# Each line is one published result; the experiments were not run side by side.
# Target: Serine/threonine-protein kinase RIO2 (RIOK2, Homo sapiens, UniProt Q9BVS4)
Structure (SMILES),assay,conditions,remaining binding
CCc1ccccc1C(=O)Nc1n[nH]c2c(C)c(F)c(C3C(C#N)=C(C)N(C)C(C)=C3C#N)cc12,"cell-free assay, competition with immobilised ligand",1 µM,93%
CCN1CCN(Cc2ccc(C(=O)Nc3ccc(C)c(Oc4ccc5c(c4)CC(=O)N5)c3)cc2C(F)(F)F)CC1,"binding, competition with immobilised ligand",1 µM,100%
O=C(c1ccc(Nc2ncc(Cl)c(-c3ccc(Cl)s3)n2)cc1)N1CCC(N2CCCC2)CC1,"binding, competition with immobilised ligand",1 µM,49%
CNC(=O)Nc1ccc2c(c1)[C@@]1(CC2)OC(=O)N(CC(=O)N(Cc2ccc(F)cc2)[C@@H](C)C(F)(F)F)C1=O,"cell-free assay, competition with immobilised ligand",1 µM,83%
CN(C)c1nccc(-c2cnn3ncccc23)n1,binding,1 µM,84%
CCS(=O)(=O)c1cc2cc(C[C@](O)(CC(C)(C)c3ccc(F)cc3C(N)=O)C(F)(F)F)[nH]c2cn1,"cell-free assay, competition with immobilised ligand",1 µM,100%
COc1cnc(Nc2cccc(S(N)(=O)=O)c2)nc1N1CCN(c2ccccc2)CC1,"binding, competition with immobilised ligand",1 µM,83%
CN(c1nccc(-c2cnn3ncccc23)n1)C1CC1,binding,1 µM,99%
CC1=C(C#N)C(c2ccc3c(c2)c(NC(=O)c2ccccc2C)nn3C)C(C#N)=C(C)N1,"cell-free assay, competition with immobilised ligand",1 µM,65%
O=C(Nc1c[nH]nc1C(=O)NC1CCNCC1)c1cc(F)cc(F)c1,"binding, competition with immobilised ligand",1 µM,100%
Cc1cnn2ncc(-c3ccnc(N(C)C)n3)c2c1,binding,1 µM,92%
O=C(NCCCN1CCOCC1)c1ccc(Nc2nccc(-c3cc4ccccc4s3)n2)cc1,"binding, competition with immobilised ligand",1 µM,47%
C[C@@H]1CN(c2ccc3ncc(-c4ccc5[nH]nc(C6CC6)c5c4)n3n2)C[C@H](C)O1,"binding, competition with immobilised ligand",50 nM,76%
COc1ncc2cc3ccccc3nc2c1C#N,"cell-free assay, competition with immobilised ligand",5 µM,91%
c1cncc(-c2cccc(Nc3nccc(NC4CCCCC4)n3)c2)c1,"binding, competition with immobilised ligand",10 µM,37%
CN(C)c1ncc(F)c(-c2cnn3ncccc23)n1,binding,1 µM,78%
CN(C)C(=O)Cn1cc(-c2nc([C@@](C)(c3ccc(-c4cnc(N)nc4)cc3)C3CC3)no2)cn1,"cell-free assay, competition with immobilised ligand",1 µM,87%
Nc1ncc2c(n1)-c1c([nH]c3ccc(C#CC4CC4)cc13)CCCC2,"binding, competition with immobilised ligand",1 µM,77%
N#Cc1ccccc1CSc1nnc2c(n1)[nH]c1ccccc12,"binding, competition with immobilised ligand",10 µM,94%
c1cnn2ncc(-c3ccnc(N4CCC45COC5)n3)c2c1,binding,1 µM,61%
CC(=O)N1CCC(c2ccc(C(=O)NC3=NCCN3)cc2C(F)(F)F)CC1,"cell-free assay, competition with immobilised ligand",1 µM,93%
C[C@H]1CCN(c2nccc(-c3cnn4ncccc34)n2)C1,binding,1 µM,90%
O=C(c1ccc(Nc2ncc(Cl)c(-c3cc4ccccc4s3)n2)cc1)N1CCC(N2CCCC2)CC1,"binding, competition with immobilised ligand",1 µM,40%
CC(C)(O)c1cncc(-c2nc3ccc(F)cc3n2C2CC2)c1,"cell-free assay, competition with immobilised ligand",1 µM,100%
